Test results from the M2OR odorant receptor database.
Changes are numbered by the printed parent chain.

Columns and labels:
Settings in all cases: stereoisomer not certain
[1] = biological target: T1, OR8D2 (Homo sapiens) (UniProt Q9GZM6)
T1 sequence (whole entry): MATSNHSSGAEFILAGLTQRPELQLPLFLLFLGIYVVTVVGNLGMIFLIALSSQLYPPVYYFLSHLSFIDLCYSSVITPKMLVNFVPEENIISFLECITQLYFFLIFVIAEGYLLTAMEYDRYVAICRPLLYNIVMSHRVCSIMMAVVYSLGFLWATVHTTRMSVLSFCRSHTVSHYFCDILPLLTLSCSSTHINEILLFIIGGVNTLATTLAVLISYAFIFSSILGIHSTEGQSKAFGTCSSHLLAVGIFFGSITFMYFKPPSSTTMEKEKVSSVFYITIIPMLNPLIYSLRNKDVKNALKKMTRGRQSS
Method in brief: (§1)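 Whether a receptor–molecule pair is responsive (active) rests on the original authors' judgment that its measured signal was statistically different from baseline. Pairs without that judgment are non-responsive (inactive). Sources used varied assay methods, commonly transient luciferase assays in mammalian cell lines.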

[2] = biological target: T2, OR8D4 (Homo sapiens) (UniProt Q8NGM9)
T2 sequence (whole entry): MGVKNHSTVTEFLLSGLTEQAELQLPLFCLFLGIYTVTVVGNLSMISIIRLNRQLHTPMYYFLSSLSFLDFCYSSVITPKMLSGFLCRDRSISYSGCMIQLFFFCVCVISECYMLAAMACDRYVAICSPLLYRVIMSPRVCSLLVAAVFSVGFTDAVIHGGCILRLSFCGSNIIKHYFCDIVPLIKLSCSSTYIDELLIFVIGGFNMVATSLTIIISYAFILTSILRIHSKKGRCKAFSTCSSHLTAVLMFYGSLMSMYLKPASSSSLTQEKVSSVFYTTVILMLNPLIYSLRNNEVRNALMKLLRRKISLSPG
Method in brief: as §1

[3] = tested on: T3, OR8D4 C120Y R133K
T3 sequence (whole entry): T2 sequence (whole entry) with C120Y, R133K
Method in brief: as §1

[4] = biological target: T4, OR8G1 (Homo sapiens) (UniProt Q15617)
T4 sequence (whole entry): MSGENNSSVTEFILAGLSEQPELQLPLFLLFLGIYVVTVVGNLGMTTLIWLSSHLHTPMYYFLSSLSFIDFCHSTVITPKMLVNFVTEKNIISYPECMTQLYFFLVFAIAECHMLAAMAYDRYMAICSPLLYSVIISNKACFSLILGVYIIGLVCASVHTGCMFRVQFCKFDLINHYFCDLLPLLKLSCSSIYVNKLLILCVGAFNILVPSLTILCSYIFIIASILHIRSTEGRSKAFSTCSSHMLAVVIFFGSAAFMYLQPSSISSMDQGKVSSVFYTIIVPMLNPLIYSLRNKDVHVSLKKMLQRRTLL
Method in brief: as §1

[5] = biological target: T5, OR8G5 (Homo sapiens) (UniProt Q8NG78)
T5 sequence (whole entry): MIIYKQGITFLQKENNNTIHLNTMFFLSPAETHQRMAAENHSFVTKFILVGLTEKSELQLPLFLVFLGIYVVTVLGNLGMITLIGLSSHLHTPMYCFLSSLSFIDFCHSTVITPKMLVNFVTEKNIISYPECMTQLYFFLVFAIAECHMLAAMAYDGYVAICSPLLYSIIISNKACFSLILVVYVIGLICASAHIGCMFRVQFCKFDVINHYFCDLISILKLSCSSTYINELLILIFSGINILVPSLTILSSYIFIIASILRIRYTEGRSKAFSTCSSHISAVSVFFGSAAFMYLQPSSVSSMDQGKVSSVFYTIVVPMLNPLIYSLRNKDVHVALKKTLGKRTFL
Method in brief: as §1

[6] = biological target: T6, OR8H1 (Homo sapiens) (UniProt Q8NGG4)
T6 sequence (whole entry): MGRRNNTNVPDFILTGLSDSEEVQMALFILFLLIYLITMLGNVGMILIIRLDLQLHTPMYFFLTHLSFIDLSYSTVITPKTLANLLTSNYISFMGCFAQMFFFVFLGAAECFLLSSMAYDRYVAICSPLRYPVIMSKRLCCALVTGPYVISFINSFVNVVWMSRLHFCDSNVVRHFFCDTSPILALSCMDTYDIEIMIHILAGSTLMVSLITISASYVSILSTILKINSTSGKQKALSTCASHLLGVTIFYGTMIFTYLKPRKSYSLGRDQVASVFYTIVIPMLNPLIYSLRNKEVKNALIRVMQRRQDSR
Method in brief: as §1

[7] = biological target: T7, OR8H2 (Homo sapiens) (UniProt Q8N162)
T7 sequence (whole entry): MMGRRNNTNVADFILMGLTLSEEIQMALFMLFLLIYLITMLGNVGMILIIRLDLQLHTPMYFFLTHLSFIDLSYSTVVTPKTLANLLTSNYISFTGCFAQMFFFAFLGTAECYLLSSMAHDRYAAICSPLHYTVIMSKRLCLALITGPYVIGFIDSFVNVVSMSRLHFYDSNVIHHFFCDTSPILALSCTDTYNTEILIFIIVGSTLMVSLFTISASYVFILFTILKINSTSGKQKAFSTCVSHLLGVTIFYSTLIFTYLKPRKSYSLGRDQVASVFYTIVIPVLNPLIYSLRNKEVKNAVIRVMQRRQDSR
Method in brief: as §1

[8] = tested on: T8, OR8H2 H120Y Y169C V284M
T8 sequence (whole entry): T7 sequence (whole entry) with H120Y, Y169C, V284M
Method in brief: as §1

[9] = biological target: T9, OR8H3 (Homo sapiens) (UniProt Q8N146)
T9 sequence (whole entry): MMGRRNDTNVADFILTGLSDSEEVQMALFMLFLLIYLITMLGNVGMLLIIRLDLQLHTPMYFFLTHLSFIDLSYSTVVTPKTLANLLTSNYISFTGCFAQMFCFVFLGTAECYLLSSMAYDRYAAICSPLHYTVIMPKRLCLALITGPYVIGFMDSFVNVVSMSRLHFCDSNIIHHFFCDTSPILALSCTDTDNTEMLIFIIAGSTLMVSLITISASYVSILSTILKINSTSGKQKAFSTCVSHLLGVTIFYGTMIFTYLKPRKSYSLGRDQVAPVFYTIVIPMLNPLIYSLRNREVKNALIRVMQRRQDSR
Method in brief: as §1

[10] = tested on: T10, OR8H3
T10 sequence (whole entry): T9 sequence (whole entry) with P137S
Method in brief: as §1

[11] = biological target: T11, OR8I2 (Homo sapiens) (UniProt Q8N0Y5)
T11 sequence (whole entry): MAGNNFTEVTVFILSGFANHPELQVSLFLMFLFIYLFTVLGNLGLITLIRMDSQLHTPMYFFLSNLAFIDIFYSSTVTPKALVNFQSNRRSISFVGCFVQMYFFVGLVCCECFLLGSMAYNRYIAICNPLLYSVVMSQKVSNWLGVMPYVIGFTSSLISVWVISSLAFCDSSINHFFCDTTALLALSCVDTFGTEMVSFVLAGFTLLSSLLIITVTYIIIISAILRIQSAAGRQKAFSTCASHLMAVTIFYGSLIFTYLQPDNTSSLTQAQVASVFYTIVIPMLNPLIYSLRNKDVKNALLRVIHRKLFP
Method in brief: as §1

[12] = biological target: T12, OR8J1 (Homo sapiens) (UniProt Q8NGP2)
T12 sequence (whole entry): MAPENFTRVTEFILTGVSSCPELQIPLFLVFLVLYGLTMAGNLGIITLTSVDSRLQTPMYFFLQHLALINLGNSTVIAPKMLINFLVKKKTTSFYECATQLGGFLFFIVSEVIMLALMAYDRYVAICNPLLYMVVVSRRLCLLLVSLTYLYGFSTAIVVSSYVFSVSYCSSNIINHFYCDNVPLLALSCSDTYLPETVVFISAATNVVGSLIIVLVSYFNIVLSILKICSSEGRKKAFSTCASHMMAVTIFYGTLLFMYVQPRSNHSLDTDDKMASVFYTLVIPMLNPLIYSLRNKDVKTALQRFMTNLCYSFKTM
Method in brief: as §1

[13] = tested on: T13, OR8J1
T13 sequence (whole entry): T12 sequence (whole entry) with Y120C
Method in brief: as §1

[14] = biological target: T14, OR8J3 (Homo sapiens) (UniProt Q8NGG0)
T14 sequence (whole entry): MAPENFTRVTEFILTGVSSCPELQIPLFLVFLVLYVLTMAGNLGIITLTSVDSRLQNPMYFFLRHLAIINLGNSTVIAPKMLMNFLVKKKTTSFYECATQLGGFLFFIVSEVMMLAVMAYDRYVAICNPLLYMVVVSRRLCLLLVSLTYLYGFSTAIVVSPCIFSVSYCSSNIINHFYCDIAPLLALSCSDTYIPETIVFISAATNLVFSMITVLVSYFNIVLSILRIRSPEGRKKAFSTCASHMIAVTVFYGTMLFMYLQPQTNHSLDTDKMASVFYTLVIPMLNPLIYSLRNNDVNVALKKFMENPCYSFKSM
Method in brief: as §1

[15] = tested on: T15, OR8J3 E4V
T15 sequence (whole entry): T14 sequence (whole entry) with E4V
Method in brief: as §1

[16] = biological target: T16, OR8K1 (Homo sapiens) (UniProt Q8NGG5)
T16 sequence (whole entry): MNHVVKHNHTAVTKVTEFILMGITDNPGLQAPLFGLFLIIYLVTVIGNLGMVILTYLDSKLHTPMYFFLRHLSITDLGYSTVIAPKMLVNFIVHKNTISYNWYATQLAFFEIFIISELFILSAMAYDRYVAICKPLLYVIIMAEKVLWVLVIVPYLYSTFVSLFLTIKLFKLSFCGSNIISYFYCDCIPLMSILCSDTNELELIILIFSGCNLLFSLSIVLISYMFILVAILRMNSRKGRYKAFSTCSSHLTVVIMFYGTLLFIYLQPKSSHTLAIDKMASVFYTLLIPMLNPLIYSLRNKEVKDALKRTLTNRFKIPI
Method in brief: as §1

[17] = biological target: T17, OR8K3 (Homo sapiens) (UniProt Q8NH51)
T17 sequence (whole entry): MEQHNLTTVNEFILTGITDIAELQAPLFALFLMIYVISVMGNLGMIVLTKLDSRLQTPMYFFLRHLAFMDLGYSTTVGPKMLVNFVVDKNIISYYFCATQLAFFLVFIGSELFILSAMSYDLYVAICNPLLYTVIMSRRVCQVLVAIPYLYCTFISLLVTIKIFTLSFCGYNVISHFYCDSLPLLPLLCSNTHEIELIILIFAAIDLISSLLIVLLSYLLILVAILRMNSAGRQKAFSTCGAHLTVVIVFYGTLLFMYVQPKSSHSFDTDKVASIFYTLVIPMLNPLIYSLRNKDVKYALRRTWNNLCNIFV
Method in brief: as §1

[18] = biological target: T18, OR8K5 (Homo sapiens) (UniProt Q8NH50)
T18 sequence (whole entry): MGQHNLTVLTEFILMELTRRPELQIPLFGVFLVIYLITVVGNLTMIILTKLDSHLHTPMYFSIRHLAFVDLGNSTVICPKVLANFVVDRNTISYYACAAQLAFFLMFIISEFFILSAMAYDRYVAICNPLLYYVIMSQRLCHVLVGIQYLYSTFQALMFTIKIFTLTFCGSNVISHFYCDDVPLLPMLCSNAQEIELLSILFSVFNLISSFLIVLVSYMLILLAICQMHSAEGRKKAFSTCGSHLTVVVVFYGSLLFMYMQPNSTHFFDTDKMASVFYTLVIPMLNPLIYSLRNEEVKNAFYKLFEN
Method in brief: as §1

[19] = biological target: T19, OR8S1 (Homo sapiens) (UniProt Q8NH09)
T19 sequence (whole entry): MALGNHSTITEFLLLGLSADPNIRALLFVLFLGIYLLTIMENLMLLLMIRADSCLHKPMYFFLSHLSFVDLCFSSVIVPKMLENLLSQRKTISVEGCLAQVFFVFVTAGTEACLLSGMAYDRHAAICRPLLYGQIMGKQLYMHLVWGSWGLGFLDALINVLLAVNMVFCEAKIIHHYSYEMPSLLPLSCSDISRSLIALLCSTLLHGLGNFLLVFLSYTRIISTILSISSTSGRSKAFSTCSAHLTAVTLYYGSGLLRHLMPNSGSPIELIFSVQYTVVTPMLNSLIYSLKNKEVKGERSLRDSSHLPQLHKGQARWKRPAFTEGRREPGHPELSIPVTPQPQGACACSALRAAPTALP
Method in brief: as §1

Measured: odorant receptor agonist call;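 note: active if original authors judged signal statistically different from baseline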

CCC1OC(=O)C(O)=C1C (stereo not drawn)
inactive: all assays above

CCCC(S)CCOC(C)=O (stereo not drawn)
inactive: all assays above

Cc1cnc(C)c(C)n1
inactive: all assays above

CCCCC(S)C(C)CO (stereo not drawn)
not listed: [3] | [8] | [10] | [13] | [15]
inactive: all other assays above

CC1=C(O)C(=O)OC1C (stereo not drawn)
inactive: all assays above

CC(CO)CS (stereo not drawn)
not listed: [3] | [8] | [10] | [13] | [15]
inactive: all other assays above

CC1=C(O)C(=O)C(C)O1 (stereo not drawn)
inactive: all assays above
